# Screens: PubChem, The Scripps Research Institute Molecular Screening Center
# PRMT1 inh: blocks human protein arginine methyltransferase 1. Q99873. recombinant PRMT1, activity-based probe fluorescence polarization. inhibition, % at 2.79 µM. 370,000 tested, 1.3% active;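 active = inhibition above about 21% made by adding two undisclosed values, limit read from the data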
# HTRA1 inhibitor: inhibitors of human serine peptidase HTRA1; recombinant HTRA1, FP-rhodamine activity-based probe, fluorescence polarization; inhibition, % at 5.96 µM; 340,000 tested, 0.5% active; in the data active = inhibition above about 36%
# SIAE primary: blocks human sialic acid acetylesterase. Q9HAT2. SIAE FP-Rh probe binding, fluorescence polarization. inhibition, % at 9.66 µM. 370,000 tested, 0.69% active. AID 1053197;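 active = inhibition above a cutoff: mean of compounds within the control limits plus 3 SD of those, cut at about 17% in these data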
# Target sequence (Q9HAT2 whole entry, looked up): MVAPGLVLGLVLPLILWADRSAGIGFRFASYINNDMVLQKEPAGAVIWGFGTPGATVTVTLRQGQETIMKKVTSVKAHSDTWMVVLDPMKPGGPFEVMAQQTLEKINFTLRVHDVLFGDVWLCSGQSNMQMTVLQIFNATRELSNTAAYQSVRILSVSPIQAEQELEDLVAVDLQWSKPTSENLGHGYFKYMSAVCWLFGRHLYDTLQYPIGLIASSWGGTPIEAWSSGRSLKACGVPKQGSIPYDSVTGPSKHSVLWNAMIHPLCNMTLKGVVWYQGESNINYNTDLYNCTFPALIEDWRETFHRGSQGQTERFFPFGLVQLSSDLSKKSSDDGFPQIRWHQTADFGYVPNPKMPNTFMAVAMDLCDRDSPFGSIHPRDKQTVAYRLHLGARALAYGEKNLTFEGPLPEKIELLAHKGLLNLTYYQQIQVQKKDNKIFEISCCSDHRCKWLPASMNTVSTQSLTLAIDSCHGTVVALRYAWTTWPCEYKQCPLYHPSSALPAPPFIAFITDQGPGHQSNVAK
# TCR-CD3 inh: blocks the human TCR-CD3 interaction. inhibition, % at 9.4 µM. TAMRA-labeled TCR probe fluorescence, biochemical. 360,000 tested, 0.37% active; in the data active = inhibition above about 19%;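 also: recombinant mutant TCR 2C K166C tagged with TAMRA read by polarization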
# rCAG binder: binds r(CAG) RNA repeats. 370,000 tested, 1.3% active. inhibition, % at 3 µM. r(CAG) RNA repeat, TO-PRO-1 dye displacement fluorescence;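 active = inhibition above the plate cutoff, the mean of all test compounds on that plate plus 3 SD, cut at about 35% in these data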;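 also: higher means more dye released from RNA so lower well fluorescence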
# mABHD4 FP: inhibitors of mouse ABHD4; Q8VD66; 370,000 tested, 0.54% active; purified mABHD4, FP-Rh probe fluorescence polarization; inhibition, % at 8.92 µM;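 active = inhibition exceeding the mean over every tested compound plus 3 SD, cut at about 30% in these data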
#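 system = mouse ABHD4 enzyme, wild type | medium = HEPES pH 7.0, NaCl, Pluronic buffer | also added = FP-Rh probe | incubation = Enzyme–compound pre-incubation 45 min, then probe 60 min, both 25 °C | technique = fluorescence polarization, excitation 525 nm, emission 598 nm, BODIPY TMR filters | controls = S159A mutant high control, sample median low control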
# PRMT1 confirm: PRMT1 (human) inhibition, FP confirmation | recombinant His-PRMT1, activity-based probe fluorescence polarization | inhibition, % at 2.79 µM | shares compounds with PRMT1 inh | 3,300 tested, 42% active;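 active = mean inhibition across replicates above the hit cutoff derived for the earlier primary screen, cut at about 22% in these data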
# A number is an active result; - = inactive; . = no result shown. Most compounds without a hit are left out; they make up all but 3.5% or so of the library.
SMILES,PRMT1 inh,HTRA1 inhibitor,SIAE primary,TCR-CD3 inh,rCAG binder,mABHD4 FP,PRMT1 confirm
Oc1c(CN2CCOCC2)cc(CN2CCOCC2)c(O)c1O,35,-,-,-,-,-,83
CC(=O)c1ccc(OC(=O)CCc2nc3ccccc3s2)cc1,75,.,-,-,-,-,27
CCOC(=O)N1CCN(C(=O)C[C@H]2C[C@@]3(C(=O)OC)C(=C[C@H](C4CCCC4)O[C@@H]3C)N(CCC3=CCCCC3)C2=O)CC1,-,.,-,.,-,-,.
CC(=O)Nc1ncc2c(n1)CC(c1ccco1)CC2=O (stereo not drawn),-,-,-,-,-,-,.
COc1ccc(C(=O)Nc2ccc(OCc3ccccc3)cc2)cc1[N+](=O)[O-],-,-,-,-,-,-,.
Cc1cc(C(=O)NNC(=S)NCc2ccco2)n(C)n1,-,-,-,-,-,-,.
COc1ccc2sc(C)[n+](C)c2c1,60.2,-,-,-,-,-,30.2
Cc1ccc(-c2nc3s/c(=C\c4ccco4)c(=O)n3n2)cc1,28,-,-,-,-,-,-
CC(=O)NC1C(=O)N=C(SCC(=O)Nc2c(C)cccc2C)NC1=O (stereo not drawn),42,-,-,-,-,-,-
O=C(Cn1cc(-c2ccccn2)nn1)NS(=O)(=O)c1cccc(OC(F)F)c1,-,.,-,-,-,-,.
CC(C)NC(=O)c1sc2nc3c(c(-c4cccs4)c2c1N)CN(C)CC3,39,-,-,-,-,-,-
Oc1ccccc1C(=S)N1CCN(C(=S)c2ccccc2O)CC1,42,-,-,-,-,-,-
CCOC(=O)c1c(-c2ccc(C)o2)csc1NC(=S)NC(=O)N(C)C,80,-,-,-,-,-,-
NS(=O)(=O)c1ccc(CCNC2CC(=O)N(Cc3ccccc3)C2=O)cc1 (stereo not drawn),63,-,-,-,-,-,-
Brc1ccc(-c2nc3ccccc3s2)s1,-,-,-,-,-,-,.
O=C(CCN1CCC(c2ccccc2)C1)c1ccc2c(c1)OCCO2 (stereo not drawn),36,-,-,-,-,-,-
COc1ccc(CN2C[C@]3(C=C(C)Cn4c(=O)n(-c5ccccc5)c(=O)n43)N(C(=O)OCc3ccccc3)C2=NC(=O)c2ccccc2)c(OC)c1,-,.,-,.,-,-,.
CN(C)C(=O)NC1c2ccccc2-c2ccccc21,-,-,-,-,-,-,.
Cc1ccc(C)c(NC(=S)NNC(=O)c2cc3c(s2)CCC(C)C3)c1 (stereo not drawn),-,-,-,-,-,-,.
O=[N+]([O-])c1ccc(S(=O)(=O)Nc2nc3ccccc3nc2Nc2ccccc2)cc1,-,.,-,-,-,-,.
CCC[n+]1c(C)sc2c(OC)ccc(OC)c21,40,-,-,-,-,-,-
Cc1ccc(S(=O)(=O)N(C)c2ccc(OCC(=O)Nc3nc4c(ccc5ccccc54)s3)cc2)cc1,-,-,-,-,-,-,.
O=C(O)c1cccc(-n2c(/C=C/c3ccccc3)nc3ccccc3c2=O)c1,-,-,-,-,-,-,.
NS(=O)(=O)c1ccc(CCNC2CC(=O)N(CCc3ccccc3)C2=O)cc1 (stereo not drawn),34,-,-,-,-,-,-
COC(=O)c1cccc(Cn2c(Cl)c(/C=N/Nc3ccccc3C)sc2=O)c1,79.4,-,-,-,-,-,-
SMILES,PRMT1 inh,HTRA1 inhibitor,SIAE primary,TCR-CD3 inh,rCAG binder,mABHD4 FP,PRMT1 confirm
CCC(Oc1ccccc1)C(=O)Nc1nc2ccccc2[nH]1 (stereo not drawn),26,-,-,-,-,-,-
O=C1CC(NCc2ccc3c(c2)OCO3)C(=O)N1CCc1ccccc1 (stereo not drawn),44,-,-,-,-,-,-
Cc1nn(C)cc1/C=N/NC(=S)Nc1ccccc1,39,-,-,-,-,-,-
CCOC(=O)c1c(CC(C)C)csc1NC(=O)COC(=O)c1cnc(C)cn1,-,-,-,-,-,-,.
COC(=O)[C@]12C[C@H](CC(=O)NCCc3ccccc3OC)C(=O)N(Cc3ccccc3)C1=C[C@H](COCc1ccccc1)O[C@@H]2C,-,.,-,.,-,-,.
COC(=O)[C@]12C[C@H](CC(=O)N3CCCC3)C(=O)N(Cc3cccc4ccccc34)C1=C[C@H](COCc1ccccc1)O[C@@H]2C,-,.,-,.,-,-,.
COc1ccc(C2NC(=S)NC3=C2CCCC3=C2SCCS2)cc1 (stereo not drawn),-,-,-,-,-,-,.
COc1ccc(C(=O)NCC23C=CC(O2)C2C(=O)N(Cc4ccccc4)C(=O)C23)cc1 (stereo not drawn),54,-,-,-,-,-,-
Cc1ccc(N2C(=O)CC(Sc3ncn[nH]3)C2=O)cc1C (stereo not drawn),61,-,-,-,-,-,44
COP(=O)(OC)C(Cc1ccccc1)NC(=O)CNC(=O)OCc1ccccc1 (stereo not drawn),-,.,-,.,-,-,.
COc1ccc2c(Cl)c(C(=O)N/N=C3\CCCC(=O)C3)sc2c1,38,-,-,-,-,-,-
O=C1C2C3C=CC(C4CC34)C2C(=O)N1/N=C/c1ccc(-c2ccc(F)cc2[N+](=O)[O-])o1 (stereo not drawn),-,-,-,-,-,-,.
S=C1NC2=C(CCC/C2=C\c2ccccc2)C(c2ccccc2)N1 (stereo not drawn),42.7,-,-,-,-,-,31.7
O=c1c2c(n3nnnc3n1Cc1ccc(Cl)cc1)-c1ccccc1CC21CCCC1,-,.,-,.,-,-,.
S=C1NC2=C(CCCC2=C2SCCCS2)C(c2ccccc2)N1 (stereo not drawn),35,-,-,-,-,-,-
COc1cccc(CNC(=O)c2ccc(S(=O)(=O)N3CCOCC3)cc2)c1,-,-,-,-,-,-,.
Cc1ccc(-c2ccc(CCC(=O)O)o2)cc1,40,-,-,-,-,-,40
CC(=O)Nc1ccc(N(C)C)cc1[N+](=O)[O-],-,-,-,-,-,-,.
COc1ccc(/C=C2\Sc3ccc(C(=O)NCc4cccnc4)cc3N(C)C2=O)cc1OC,32,-,-,-,-,-,-
CCCCCCNC(=O)C1CSCCS(=O)(=O)N1Cc1ccc(OC)cc1 (stereo not drawn),-,.,-,.,-,-,.
COc1ccc(C(=S)N2CCN(C)CC2)cc1,30,-,-,-,-,-,-
NC(c1csc(NC(=O)Nc2ccccc2Cl)n1)C1CCCCC1 (stereo not drawn),-,.,-,-,-,-,.
CS/C(=N\S(=O)(=O)c1cccs1)NC(=O)CSc1nc2ccccc2s1,28.3,-,-,-,-,-,33.2
C#CCNC(=O)C[C@H]1C[C@@]2(C(=O)OC)C(=C[C@H](C(C)C)O[C@@H]2C2CC2)N(CCc2ccc(OC)c(OC)c2)C1=O,-,.,-,.,-,-,.
CCN(CC)CCCNC(=O)/C=C/C(=O)O,27,-,-,-,-,-,-
COC(=O)c1ccc2c(=O)n(Cc3ccco3)c(SCC(=O)Nc3ccc(C)c(Cl)c3)nc2c1,-,-,-,-,-,-,.
N#Cc1ccc2c(=O)n(-c3ccccc3)sc2c1,78.0,-,-,-,-,-,95.4
COC(=O)[C@]1(CNS(=O)(=O)C2CC2)CC(=O)N(C)[C@@H]1c1ccccc1,-,.,-,.,-,-,.
COC(=O)[C@]12C[C@H](CC(=O)N3CCOCC3)C(=O)N(Cc3ccc(Cl)cc3Cl)C1=C[C@H](C1CCCC1)O[C@@H]2C,-,.,-,.,-,-,.
